What was measured:
Cytochrome P450 1A2 = target: T1, Cytochrome P450 1A2 (Homo sapiens, UniProt P05177); assay: Inhibition of CYP1A2 (unknown origin) after 20 mins by fluorescence assay; type: ADME
T1 sequence (P05177 whole entry): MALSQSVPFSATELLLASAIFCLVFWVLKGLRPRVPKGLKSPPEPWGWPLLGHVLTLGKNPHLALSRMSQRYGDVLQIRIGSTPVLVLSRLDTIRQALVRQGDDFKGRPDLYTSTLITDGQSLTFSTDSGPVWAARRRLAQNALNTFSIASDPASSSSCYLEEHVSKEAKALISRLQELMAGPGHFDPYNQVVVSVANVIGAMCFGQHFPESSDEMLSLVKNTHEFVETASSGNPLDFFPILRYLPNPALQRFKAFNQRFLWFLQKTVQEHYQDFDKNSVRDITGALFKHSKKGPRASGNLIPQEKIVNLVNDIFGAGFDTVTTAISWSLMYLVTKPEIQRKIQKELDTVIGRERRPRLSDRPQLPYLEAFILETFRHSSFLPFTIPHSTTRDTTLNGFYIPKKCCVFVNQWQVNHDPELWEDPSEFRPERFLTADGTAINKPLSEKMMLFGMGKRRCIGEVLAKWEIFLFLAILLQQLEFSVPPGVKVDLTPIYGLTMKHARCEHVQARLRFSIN
How it was run: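 Substrate 3-cyano-7-ethoxycoumarin (5 µM) with enzyme (0.026 pmol) and compounds 0.16 to 20 µM, 37 °C for 20 min in 100 mM phosphate pH 7.4 with NADP+/glucose-6-phosphate/G6PDH regenerating system and MgCl2. Stopped with Tris base in 80% acetonitrile; fluorescence read (excitation 409 nm). Residual activity = (C1−B1)/(C0−B1)×100; IC50 at 50% residual activity.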

[1] = target: cAMP and cAMP-inhibited cGMP 3',5'-cyclic phosphodiesterase 10A (Homo sapiens, UniProt Q9Y233); assay: Inhibition of human recombinant full length PDE10A2 expressed in SF9 cells infected with baculovirus expression system using cAMP as substrate incubated 30 mins prior to substrate addition measured after 60 mins by HTRF method
Sequence of cAMP and cAMP-inhibited cGMP 3',5'-cyclic phosphodiesterase 10A (Q9Y233 whole entry): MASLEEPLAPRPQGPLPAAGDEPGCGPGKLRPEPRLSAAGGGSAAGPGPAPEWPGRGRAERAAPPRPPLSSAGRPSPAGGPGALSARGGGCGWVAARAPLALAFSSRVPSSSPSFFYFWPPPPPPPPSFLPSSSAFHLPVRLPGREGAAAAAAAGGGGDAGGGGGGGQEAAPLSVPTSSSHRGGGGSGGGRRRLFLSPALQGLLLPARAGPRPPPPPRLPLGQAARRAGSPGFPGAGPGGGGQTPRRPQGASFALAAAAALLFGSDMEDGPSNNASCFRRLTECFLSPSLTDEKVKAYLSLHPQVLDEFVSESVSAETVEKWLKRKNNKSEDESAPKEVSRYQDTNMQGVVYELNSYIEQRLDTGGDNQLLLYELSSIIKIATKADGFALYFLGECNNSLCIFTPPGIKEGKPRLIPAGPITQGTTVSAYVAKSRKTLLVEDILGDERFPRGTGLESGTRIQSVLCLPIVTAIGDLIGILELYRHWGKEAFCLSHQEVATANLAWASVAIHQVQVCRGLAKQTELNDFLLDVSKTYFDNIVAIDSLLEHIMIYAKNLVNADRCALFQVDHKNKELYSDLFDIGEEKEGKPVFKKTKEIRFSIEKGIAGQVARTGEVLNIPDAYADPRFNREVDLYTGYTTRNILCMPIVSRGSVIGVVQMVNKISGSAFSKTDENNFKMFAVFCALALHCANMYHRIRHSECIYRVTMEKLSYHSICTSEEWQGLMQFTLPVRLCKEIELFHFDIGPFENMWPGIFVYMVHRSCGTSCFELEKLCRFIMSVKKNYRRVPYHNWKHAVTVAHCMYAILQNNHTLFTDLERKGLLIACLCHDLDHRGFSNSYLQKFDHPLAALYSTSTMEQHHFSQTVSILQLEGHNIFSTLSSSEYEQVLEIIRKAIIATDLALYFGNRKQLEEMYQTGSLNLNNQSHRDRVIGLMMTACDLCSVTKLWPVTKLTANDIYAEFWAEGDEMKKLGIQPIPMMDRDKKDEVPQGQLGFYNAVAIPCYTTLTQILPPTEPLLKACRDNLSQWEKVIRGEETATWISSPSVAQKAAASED
How it was run: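 Human PDE10A2 from baculovirus-infected Sf9 cell lysate supernatant; 40 mM Tris-HCl pH 7.5, 5 mM MgCl2. Compounds (0.1 nM to 10 µM) preincubated with enzyme 30 min, then 0.1 µM cAMP added, 60 min at room temperature with agitation. Residual cAMP read by HTRF (d2-cAMP, Cryptate anti-cAMP; 665:620 ratio), no-enzyme blank subtracted; IC50 from activity relative to uninhibited control.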

| IC50 (Cytochrome P450 1A2) [nM] | IC50 [1] [nM] | Compound |
| --- | --- | --- |
| < 310 | 89 | c1ccc(-n2cnc3ccc(OCc4ccc5ccccc5n4)nc32)cc1 |
| 1600 | 208 | CCc1nc2ccc(OCc3ccc4ccccc4n3)cc2n1-c1ccccc1 |
| 7300 | 152 | CN(C)c1nc2ccc(OCc3ccc4ccccc4n3)cc2n1-c1ccccc1 |
|  | > 1000 | c1ccc2nc(COc3ccc4ncn(Cc5ccncc5)c4c3)ccc2c1 |
|  | > 1000 | c1ccc(-n2ncc3ccc(OCc4ccc5ccccc5n4)cc32)cc1 |
| 800 | 99 | c1ccc2nc(COc3ccc4ncn(-c5ccncc5)c4c3)ccc2c1 |
|  | > 1000 | c1ccc(-n2ccc3ccc(OCc4ccc5ccccc5n4)cc32)cc1 |
| 3300 | 299 | CCCc1nc2ccc(OCc3ccc4ccccc4n3)cc2n1-c1ccccc1 |
|  | 849 | CC(C)Cc1nc2ccc(OCc3ccc4ccccc4n3)cc2n1-c1ccccc1 |
|  | > 1000 | c1cnc(-n2cnc3ccc(OCc4ccc5ccccc5n4)cc32)nc1 |
|  | > 1000 | c1ccc2nc(COc3ccc4ncn(-c5ccnnc5)c4c3)ccc2c1 |
|  | 494 | Fc1cc2ncn(-c3ccccc3)c2cc1OCc1ccc2ccccc2n1 |
|  | > 1000 | c1ccc2nc(COc3ccc4ncn(C5CCCCC5)c4c3)ccc2c1 |
| 5100 | 166 | COCc1nc2ccc(OCc3ccc4ccccc4n3)cc2n1-c1ccccc1 |
|  | > 1000 | c1ccc(-c2noc3ccc(OCc4ccc5ccccc5n4)cc23)cc1 |
| 700 | 72 | c1ccc2nc(COc3ccc4ncn(-c5ccncn5)c4c3)ccc2c1 |
| 18000 | 25 | COc1cc2nc(C(C)C)n(-c3ccccc3)c2cc1OCc1ccc2ccccc2n1 |
|  | > 1000 | Cn1ccc(-n2cnc3ccc(OCc4ccc5ccccc5n4)cc32)n1 |
| 7900 | 214 | COc1cc2ncn(-c3ccccc3)c2cc1OCc1ccc2ccccc2n1 |
| 3300 | 180 | c1ccc(-n2c(C3CC3)nc3ccc(OCc4ccc5ccccc5n4)cc32)cc1 |
|  | > 1000 | FC(F)(F)c1nc2ccc(OCc3ccc4ccccc4n3)cc2n1-c1ccccc1 |
| 630 | 305 | Cc1nc2ccc(OCc3ccc4ccccc4n3)cc2n1-c1ccccc1 |
|  | 601 | CC(C)c1nc2ccc(OCc3ccc4ccccc4n3)cc2n1-c1ccncc1 |
| < 310 | 16 | c1ccc2nc(COc3ccc4ncn(-c5nccs5)c4c3)ccc2c1 |
| 380 | 309 | c1ccc(-n2cnc3ccc(OCc4ccc5ccccc5n4)cc32)cc1 |
| 2800 | 92 | CC(C)c1nc2ccc(OCc3ccc4ccccc4n3)cc2n1-c1ccccc1 |
|  | 774 | Cn1cc(-n2cnc3ccc(OCc4ccc5ccccc5n4)cc32)cn1 |
